Most compounds without a hit are left out; they make up all but 2% or so of the library.
UHRF1 binding – UHRF1 methyl-DNA binding inhibition; Q96T88; UHRF1 binding to methylated oligo, TR-FRET; inhibition, % at 4.4 µM; 0.75% of 370,000 active; AID 687016;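 also: UHRF1 SRA domain binding a hemimethylated CpG hairpin DNA probe; 0% = median of test compound wells and 100% = reference inhibitor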
MBD2 inh – inhibitors of human MBD2 binding to methylated oligonucleotide. Q9UBB5. TR-FRET. inhibition, % at 4.4 µM. 0.31% of 370,000 active; in the data active = inhibition above about 13%
TCR CD3 inh – human TCR-CD3 binding inhibition | TAMRA-labeled TCR probe fluorescence, biochemical | inhibition, % at 9.4 µM | 0.37% of 360,000 active | AID 651800; in the data active = inhibition above about 19%;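 also: recombinant mutant TCR 2C K166C tagged with TAMRA read by polarization; 0% = receptor in buffer alone and 100% = receptor with positive control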
LEDGF integ inh – blocks HIV-1 LEDGF/p75-dependent DNA integration | TR-FRET IN-LEDGF/p75 DNA integration, Eu/Cy5 | inhibition, % at 3.7 µM | 0.64% of 370,000 active | AID 743269;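 active = inhibition above the screen-wide mean plus 3 SD, cut at about 13% in these data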;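 also: signal is the Cy5 over europium emission ratio at 671 and 618 nm; 0% = plate median of compound wells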
ARFGAP1 inhibitor – rat ARFGAP1 inhibition. Q62848. inhibition, % at 16.5 µM. Arfgap1-stimulated ARF1 GTP hydrolysis, GDP FP detection. 0.26% of 360,000 active;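 active = inhibition above a per-plate limit, mean inhibition of low control wells plus 3 SD, cut at about 25% in these data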;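 also: 0% = DMSO wells with enzyme and 100% = wells lacking Arfgap1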
Target sequence (Q62848 1-136 limits assumed): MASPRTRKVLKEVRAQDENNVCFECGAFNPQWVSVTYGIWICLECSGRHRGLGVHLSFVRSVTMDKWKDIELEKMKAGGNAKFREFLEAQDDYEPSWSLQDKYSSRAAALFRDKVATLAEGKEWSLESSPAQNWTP
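Assay system: purified rat His6-Arfgap1 residues 1-136 (GAP domain); Reagent: human Δ17 ARF1 bound to GTP; Dosing: 16.5 µM single point, 1.26% DMSO; Times: GTP hydrolysis reaction 2 h at 25 °C; Signal: FP, GDP Alexa 633 tracer displaced from anti-GDP antibody, 620/688 nm; Measure: % inhibition from polarization.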
ASAP1 GAP inh – ASAP1 ArfGAP inhibition; inhibition, % at 16.5 µM; Q9ULH1; 0.19% of 360,000 active; ASAP1-stimulated ARF1 GTP hydrolysis, GDP FP detection; in the data active = inhibition above about 25%;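 also: 0% = vehicle with enzyme and substrate and 100% = no enzyme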
Target sequence (Q9ULH1 325-724 limits assumed): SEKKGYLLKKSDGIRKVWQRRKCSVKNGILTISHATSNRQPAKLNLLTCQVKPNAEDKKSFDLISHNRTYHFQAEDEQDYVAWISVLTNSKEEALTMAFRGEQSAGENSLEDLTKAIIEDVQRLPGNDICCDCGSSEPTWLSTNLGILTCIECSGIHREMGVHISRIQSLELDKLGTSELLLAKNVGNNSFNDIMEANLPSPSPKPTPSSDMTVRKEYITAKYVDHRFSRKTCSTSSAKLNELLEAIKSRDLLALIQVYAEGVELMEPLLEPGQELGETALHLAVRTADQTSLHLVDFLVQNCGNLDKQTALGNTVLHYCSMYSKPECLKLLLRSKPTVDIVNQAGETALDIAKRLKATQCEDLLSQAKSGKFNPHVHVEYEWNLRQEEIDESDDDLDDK
BSA TAMRA ctr – interferes with TAMRA-BSA probe, flagging TCR-CD3 hits; shares compounds with TCR CD3 inh; TAMRA-labeled BSA probe fluorescence counterscreen; inhibition, % at 9.4 µM; 10% of 1,200 active; in the data active = inhibition above about 23%;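 also: 0% = buffer low control and 100% = reference high control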
TCR-CD3 inh conf – confirmation of human TCR-CD3 interaction inhibitors; AID 652036; 48% of 1,200 active; inhibition, % at 9.4 µM; TAMRA-labeled TCR probe fluorescence binding assay; shares compounds with TCR CD3 inh; in the data active = inhibition above about 19%
UHRF1 ctr MBD2 – UHRF1 methyl-oligo binding inhibition as MBD2 counter-screen | shares compounds with MBD2 inh | UHRF1 binding to methylated oligonucleotide, TR-FRET | inhibition, % at 4.4 µM | 25% of 1,000 active;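 also: UHRF1 SRA domain binding a labeled hemimethylated CpG hairpin DNA; 0% = vehicle only and 100% = reference inhibitor with vehicle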
MBD2 DBD conf – MBD2-DBD methyl-DNA binding inhibition, TR-FRET confirmation; TR-FRET MBD2-DBD binding to methylated oligonucleotide; 26% of 1,000 active; inhibition, % at 4.4 µM; shares compounds with MBD2 inh; in the data active = inhibition above about 14%
IN multimer up – counter-screen for LEDGF/p75 integration inhibitors: HIV-1 integrase multimerization activators; 17% of 2,000 active; activation, % at 7.7 µM; TR-FRET HIV-1 integrase multimerization, biochemical; AID 1053131; shares compounds with LEDGF integ inh; in the data active = activation above about 8.9%
TR-FRET interf – optically interferes with TR-FRET readout in LEDGF counter-screen. TR-FRET optical interference counterscreen, HIV-1 IN multimerization. shares compounds with LEDGF integ inh. AID 1053135. inhibition, % at 7.7 µM. 2,000 tested, under 10 active;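 active = inhibition above the mean over all tested compounds plus 3 SD, which no compound reached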;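 also: 0% = integrase with antibodies and DMSO and 100% = antibodies without integrase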
LEDGF integ conf – confirmation of HIV-1 LEDGF/p75-dependent integration inhibitors | shares compounds with LEDGF integ inh | TR-FRET LEDGF/p75-dependent HIV-1 integration, biochemical | inhibition, % at 3.7 µM | 36% of 2,000 active; in the data active = inhibition above about 14%
* = called active by the depositor; nt = no result given. Rule as the data show it, unless noted: active = inhibition above about 21%; inactive = the rest.

SMILES	UHRF1 binding	MBD2 inh	TCR CD3 inh	LEDGF integ inh	ARFGAP1 inhibitor	ASAP1 GAP inh	BSA TAMRA ctr	TCR-CD3 inh conf	UHRF1 ctr MBD2	MBD2 DBD conf	others
O=[N+]([O-])c1ccc(NCc2ccccc2)c2nonc12	-23.8	-22.7	66.2*	-8.6	0.7	6.1	98.9*	81.3*	nt	nt
CC(=O)N1Cc2cnnn2-c2ccccc2C1(C#N)Cc1ccccc1 (centres undefined)	-0.5	29.2*	-1.8	-0.7	7.0	5.7	nt	nt	6.7	4.9
C[n+]1c(-c2ccccc2)c2cc(N)ccc2c2ccc(N)cc21	61.5*	55.1*	116.4*	41.1*	0.4	1.5	160.1*	130.2*	76.7*	85.6*	IN multimer up=2.3;TR-FRET interf=-11.7;LEDGF integ conf=64.1*
CCOC(=O)CNC(=O)N1Cc2ccc(Br)cc2-n2nncc2C1	5.0	-0.5	-1.6	0.9	9.4	4.7	nt	nt	nt	nt
O=C(c1ccc(Cl)cc1)C1CCCN(Cc2ccc3ncccc3c2)C1 (centres undefined)	24.6*	15.1*	-10.6	-3.8	15.6	2.9	nt	nt	8.1	1.8
C[C@H](NC(=O)OCc1ccccc1)[P+](=O)O	-2.9	14.4*	nt	-0.9	nt	nt	nt	nt	6.7	1.2
O=c1[nH]c2ccccc2n1C1CCN(C(c2cccs2)c2nnnn2-c2ccc3c(c2)OCCO3)CC1 (centres undefined)	-0.5	-0.7	8.4	2.5	-3.2	-15.4	nt	nt	nt	nt
CCCCCCn1c(=O)c(C(=O)Nc2ncccc2O)c(O)c2ccccc21	-0.4	-5.1	26.4*	3.0	-15.2	1.7	-2.8	22.4*	nt	nt
Cc1nc2ccccc2c(=O)n1-c1ccc(Br)cn1	-0.3	-1.4	4.9	0.6	-8.8	8.3	nt	nt	nt	nt
O=C(c1ccc(Cl)cc1)C1CCCN(Cc2ccc3c(c2)OCCO3)C1 (centres undefined)	-1.4	-3.8	-2.3	2.7	3.8	13.2	nt	nt	nt	nt
COc1cccc2c1C(=O)c1c(O)c3c(c(O)c1C2=O)CC(O)(C(C)=NO)CC3OC1CC(N)C(O)C(C)O1 (centres undefined)	95.1*	109.1*	143.5*	-0.2	-9.9	2.8	167.1*	135.8*	99.6*	108.9*
CCCCSP1(=S)NCCCO1 (centres undefined)	-6.0	38.4*	5.8	-0.1	-9.3	-4.5	nt	nt	4.8	1.1
CN1C[C@H]2CON(C)[C@H]2C[C@H]1c1cccc(Br)c1	1.7	2.7	2.5	0.4	0.5	6.7	nt	nt	nt	nt
C#C[C@]1(O)CC[C@H]2[C@@H]3CCC4=CC(=O)CC[C@]4(C)[C@H]3CC[C@@]21C	1.4	2.3	19.6*	-0.4	3.5	-9.1	-0.2	0.5	nt	nt
CCCCCN1C(=O)c2cc(OC)ccc2[C@@]2(C(=O)OCC)Cc3cc(Cl)ccc3[C@@H]12	-5.6	3.5	-1.1	0.4	7.0	-5.0	nt	nt	nt	nt
COc1ccc(-n2c(O)c(/C=C3\C=Nc4ccc(Br)cc43)c(=O)[nH]c2=O)c(OC)c1	-2.2	28.4*	-9.0	-4.0	2.1	0.2	nt	nt	8.1	2.5
Cc1nc2ccccc2c(=O)n1/N=C/c1cc(Br)cc(Br)c1O	-2.5	-0.5	45.6*	4.8	-4.7	-5.4	-11.9	47.3*	nt	nt
C/C(O)=C(\C#N)C(=O)Nc1cc(Br)ccc1Br	1.1	1.9	-5.7	0.5	7.4	-20.7	nt	nt	nt	nt
CCCCn1c(O)c(/C=N/NC(=O)c2ccncc2)c(=O)[nH]c1=O	-4.3	-6.4	10.8	2.3	-9.5	-0.4	nt	nt	nt	nt
C[C@]12CCC(=O)C=C1CC[C@@H]1[C@@H]2CC[C@@]2(C)[C@H]1CC[C@]2(C)O	-2.6	0.2	-5.8	-1.1	11.2	4.0	nt	nt	nt	nt
CN(C)[C@@H]1C(=O)C(C(N)=O)=C(O)[C@@]2(O)C(=O)C3=C(O)c4c(O)cccc4[C@@](C)(O)C3[C@H](O)C12 (some centres undefined)	62.2*	19.1*	27.3*	41.6*	-3.1	5.5	-2.5	10.9	9.2	0.5	IN multimer up=14.8*;TR-FRET interf=-53.0;LEDGF integ conf=24.7*
NN=C1C(Cl)=C(Cl)C(Cl)=C1Cl	40.3*	12.6	23.4*	22.4*	19.0	-2.4	11.2	9.1	nt	nt	IN multimer up=-1.0;TR-FRET interf=5.0;LEDGF integ conf=2.8
COc1ccc(-n2c(O)c(C(C)=NCCc3c[nH]c4ccccc34)c(=O)[nH]c2=O)cc1	-2.0	1.3	6.9	2.9	10.6	-0.7	nt	nt	nt	nt
O=C(N/N=C/c1c(O)n(Cc2ccco2)c(=O)[nH]c1=O)c1ccccc1O	11.6	3.3	40.7*	12.9	4.9	17.6	-14.2	39.9*	nt	nt
COC(=O)C1=C(c2cc3ccccc3o2)C[C@@H]2CC[C@H]1N2C(=O)N1CCC(C)CC1	-0.6	-3.7	1.9	-0.5	0.4	1.0	nt	nt	nt	nt
O=C(N/N=C/c1c(O)n(CCc2ccccc2)c(=O)[nH]c1=O)c1ccccc1	-1.2	-5.0	37.1*	-1.9	10.5	-8.8	-6.2	5.9	nt	nt
COc1ccc(OC(=O)N(C)C[C@H]2OCc3cnnn3CCCC(=O)N([C@H](C)CO)C[C@@H]2C)cc1	-1.4	3.6	-5.1	-5.3	4.5	-17.6	nt	nt	nt	nt
C#C[C@]1(O)CCC2C3CCC4=C/C(=N/OCC(=O)NC(C)C(=O)NC(CCSC)C(=O)O)CC[C@]4(C)C3CC[C@@]21C (some centres undefined)	4.6	44.4*	-12.1	10.5	1.9	8.7	nt	nt	4.1	3.1
CC(=O)Nc1ccc(N=Cc2c(O)n(Cc3ccco3)c(=O)[nH]c2=O)cc1	6.3	7.5	-0.2	1.9	6.1	-1.8	nt	nt	nt	nt
CCCCC(C)C(OC(=O)CC(CC(=O)O)C(=O)O)C(CC(C)CC(O)CCCCC(O)CC(O)C(C)N)OC(=O)CC(CC(=O)O)C(=O)O (centres undefined)	5.2	-4.7	1.8	-0.5	-0.6	11.7	nt	nt	nt	nt
